The values that follow come from PubChem BioAssay AID651627 (The Scripps Research Institute Molecular Screening Center, 2012).

Chain of Protein-arginine deiminase type-4 (Homo sapiens) (Q9UM07 whole entry, looked up): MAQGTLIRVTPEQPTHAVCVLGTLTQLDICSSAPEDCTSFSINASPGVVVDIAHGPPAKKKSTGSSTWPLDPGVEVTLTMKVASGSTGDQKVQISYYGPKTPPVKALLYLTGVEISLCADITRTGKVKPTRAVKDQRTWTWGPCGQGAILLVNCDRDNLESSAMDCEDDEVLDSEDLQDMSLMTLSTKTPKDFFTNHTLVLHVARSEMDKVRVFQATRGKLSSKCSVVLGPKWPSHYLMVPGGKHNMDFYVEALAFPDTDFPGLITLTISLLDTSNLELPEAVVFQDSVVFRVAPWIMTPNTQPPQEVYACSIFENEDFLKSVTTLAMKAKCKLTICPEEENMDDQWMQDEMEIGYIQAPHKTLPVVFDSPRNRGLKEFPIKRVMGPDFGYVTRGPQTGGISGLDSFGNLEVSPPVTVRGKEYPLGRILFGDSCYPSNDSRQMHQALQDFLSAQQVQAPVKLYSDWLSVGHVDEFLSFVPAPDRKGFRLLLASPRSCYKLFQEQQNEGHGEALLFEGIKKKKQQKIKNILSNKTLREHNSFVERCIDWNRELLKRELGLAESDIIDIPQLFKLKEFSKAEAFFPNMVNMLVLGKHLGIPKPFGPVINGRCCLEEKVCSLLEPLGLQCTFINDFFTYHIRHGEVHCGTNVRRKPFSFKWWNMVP

The target in the assay is Protein-arginine deiminase type-4 (Homo sapiens) (UniProt Q9UM07). Briefly: PAD4 inhibition reversibility after dialysis, late-stage follow-up, mechanism study for PAD4 inhibitor project, biochemical, BAEE substrate, colorimetric citrulline readout (AID 651627). The note with it: recombinant PAD4, dialysis, at 100 µM, stronger effect = lower value. The essentials: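 System: Recombinant PAD4 enzyme | Amount: 0.6 µM PAD4 | Reagent: 10 mM BAEE substrate | Benchmarks: DMSO no-compound control | Signal: Colorimetric citrulline detection, absorbance at 540 nm | Times: 20 h dialysis, 15 min BAEE reaction at 37 °C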
In the case of `NC1=CC(=O)c2ccc(-c3cccc(C(=O)O)n3)nc2C1=O`, the residual activity after dialysis is 0%.

As for `COC1=C(Br)C(=O)c2ncccc2C1=O`, the residual activity after dialysis was 0%.

With `NC1=CC(=O)c2cccnc2C1=O`, the residual activity after dialysis was 2%.

In the case of `COC(=O)c1cccc(-c2ccc3c(n2)C(=O)C(N)=CC3=O)n1`, the residual activity after dialysis was 13%.

Consider `NC1=CC(=O)c2ccc(-c3ccccn3)nc2C1=O`, for which the residual activity after dialysis was 12%.
